41 molecules from PubChem BioAssay AID588395 (Southern Research Specialized Biocontainment Screening …, 2011) can be followed below.

Calls of active or inactive are those of the source.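 Rule for the calls: active = phage lysis blocked by at least 50% at any tested dose; inconclusive = replicate wells disagree with each other; inactive = the rest.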

In one assay the test system is E. coli UTI89 K1F phage lysis inhibition, OD600 3 h. Kind of assay: blocking phage-induced lysis of E. coli UTI89 – set 7, capsule biogenesis inhibitor project, dose response (AID 588395).
Conditions: not given
Put shortly:
(§1)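 Assay system: E. coli UTI89 (K1) / Input: bacterial culture diluted 1:100 into each well / Medium: LB broth / Dosing: 0.78–100 µM final, 1% DMSO / Timing: 1.25 h pre-infection at 37 °C, 3 h phage exposure / Detection: OD600 absorbance / Read-out: inhibition of phage lysis from OD600 at 3 h post-infection / Repeats: duplicates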
Regarding `COc1ccc2nc(NC(=O)c3ccc(Br)s3)sc2c1`, the IC50 (in general, the point on the concentration scale where inhibition reaches its midpoint) was 2.15 µM.

In the case of `O=C(Nc1ccncc1)c1ccc2ncsc2c1`, the IC50 is 1.31 µM.

Tested on in a further assay: not listed separately
The description is as above. The note with it: E. coli UTI89 K1F phage lysis inhibition, OD600 3 h; at 100 µM (top of the series). Put shortly: as §1
In the case of `O=C(Nc1nc2ccc(Cl)cc2s1)c1ccc(Br)s1`, the inhibition of phage lysis is 6.12% (inactive).

As for `O=S(=O)(Nc1nc2ccc(Br)cc2s1)c1ccc(Br)s1`, the inhibition of phage lysis is 6.67% (inactive).

In the case of `O=C(Nc1nc2ccc(Br)cc2s1)c1ccc(Br)cc1`, the inhibition of phage lysis is 2.55% (inactive).

With `O=C(Nc1nc2ccc(F)cc2s1)c1ccc(Br)s1`, the inhibition of phage lysis is 6.49% (inactive).

For the molecule `COc1ccc2nc(NC(=O)c3ccc(Br)o3)[nH]c2c1`, the inhibition of phage lysis was 0.41% (inactive).

`Cc1ccc(C(=O)Nc2nc3ccccc3s2)s1`: the inhibition of phage lysis was -9.44% (inactive).

As to `COc1ccc(NC(=O)c2ccc3ncccc3c2)cc1`, the inhibition of phage lysis was -4.29% (inactive).

On to `O=C(Nc1nc2ccc(C(F)(F)F)cc2s1)c1ccc(Br)s1`, for which the inhibition of phage lysis is 2.86% (inactive).

Consider `O=C(Nc1nc2ccc(C(F)(F)F)cc2s1)c1ccc(Br)cc1`, for which the inhibition of phage lysis was 2.13% (inactive).

Regarding `COc1ccc2nc(NC(=O)c3ccc(Br)cc3)[nH]c2c1`, the inhibition of phage lysis was -2.55% (inactive).

In the case of `Cc1ccc(C(=O)Nc2nc3ccc(Cl)cc3s2)s1`, the inhibition of phage lysis is -2.05% (inactive).

On to `O=C(Nc1nc2ccc(OC(F)(F)F)cc2s1)c1ccc(Br)o1`, for which the inhibition of phage lysis was -11.1% (inactive).

For the molecule `O=C(Nc1nc2ccc(F)cc2s1)c1ccc(Br)o1`, the inhibition of phage lysis was 15.8% (inactive).

As to `O=C(Nc1nc2ccc(F)cc2s1)c1ccc(Br)cc1`, the inhibition of phage lysis is -15.7% (inactive).

Take `O=C(Nc1cccnc1)c1ccc2ncsc2c1`: the inhibition of phage lysis was 0.82% (inactive).

On to `COc1ccc(NC(=O)c2ccc3ncsc3c2)cc1`, for which the inhibition of phage lysis was 4.51% (inactive).

As to `O=C(Nc1nc2ccc(Br)cc2s1)c1ccc(Br)o1`, the inhibition of phage lysis was 9.79% (inactive).

Take `O=C(Nc1nc2ccccc2s1)c1ccc(Br)s1`: the inhibition of phage lysis was -6.12% (inactive).

Take `COc1ccc2nc(NS(=O)(=O)c3ccc(Br)s3)sc2c1`: the inhibition of phage lysis was -0.42% (inactive).

As for `COC(=O)c1ccc(NC(=O)c2ccc3ncccc3c2)cc1`, the inhibition of phage lysis was 39.1% (inactive).

In the case of `Cc1ccc(NC(=O)c2ccc3ncccc3c2)cc1`, the inhibition of phage lysis is 0% (inactive).

For `Cc1ccc(C(=O)Nc2nc3ccc(Br)cc3s2)s1`, the inhibition of phage lysis is -11.1% (inactive).

In the case of `O=C(Nc1nc2ccc(Cl)cc2s1)c1ccc(Br)o1`, the inhibition of phage lysis was -4.26% (inactive).

For the molecule `O=C(Nc1nc2ccc(OC(F)(F)F)cc2s1)c1ccc(Br)cc1`, the inhibition of phage lysis was -15.3% (inactive).

For the molecule `COC(=O)c1ccc(NC(=O)c2ccc3ncsc3c2)cc1`, the inhibition of phage lysis was 9.02% (inactive).

For `COc1ccc2nc(NC(=O)c3ccc(Br)s3)[nH]c2c1`, the inhibition of phage lysis was 0.85% (inactive).

For the molecule `O=C(Nc1nc2ccc(Cl)cc2s1)c1ccc(Br)cc1`, the inhibition of phage lysis was 12.9% (inactive).

Turning to `O=C(Nc1nc2ccccc2s1)c1ccc(Br)cc1`, the inhibition of phage lysis was 1.7% (inactive).

As to `COc1ccc2nc(NC(=O)c3cc(Br)c(Br)s3)[nH]c2c1`, the inhibition of phage lysis is -1.23% (inactive).

Consider `O=C(Nc1nc2ccc(Br)cc2s1)c1ccc(Br)s1`, for which the inhibition of phage lysis was 18% (inactive).

For the molecule `O=S(=O)(Nc1nc2ccccc2s1)c1ccc(Br)s1`, the inhibition of phage lysis was -2.08% (inactive).

As for `O=C(Nc1ccc(C(F)(F)F)cc1)c1ccc2ncccc2c1`, the inhibition of phage lysis is 2.46% (inactive).

`COc1ccc2nc(NC(=O)c3ccc(Br)o3)sc2c1`: the inhibition of phage lysis is 41.7% (inactive).

With `COc1ccc2nc(NC(=O)c3ccc(Br)cc3)sc2c1`, the inhibition of phage lysis was 4.68% (inactive).

Take `O=C(Nc1ccc(Br)cc1)c1ccc2ncccc2c1`: the inhibition of phage lysis is -0.43% (inactive).

Take `O=C(Nc1nc2ccc(OC(F)(F)F)cc2s1)c1ccc(Br)s1`: the inhibition of phage lysis was 1.91% (inactive).

Turning to `COc1ccc2nc(NC(=O)c3ccc(C)s3)sc2c1`, the inhibition of phage lysis is -3.86% (inactive).

`O=C(Nc1nc2ccccc2s1)c1ccc(Br)o1`: the inhibition of phage lysis was 0% (inactive).

With `O=C(Nc1nc2ccc(C(F)(F)F)cc2s1)c1ccc(Br)o1`, the inhibition of phage lysis is 1.64% (inactive).
